Inconclusive results are not listed. Activity calls are given as the source filed them.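 How the source made its calls, unless noted: active means cell viability at or below a set limit in both duplicate runs, the limit being the all-compound median minus 4 SD (cut at about 23% in these data, passing the limit was not always enough); inconclusive means no clear call, values can overlap the other calls; inactive means the rest.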
Experiments:
[1] = S. cerevisiae growth inhibition in permissive medium (OD615), pilot counter-assay for S. cerevisiae lifespan shortening project, permissive growth control (AID 705;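 active means growth inhibition above 25% in both replicates, a cutoff set 3 SD above the mean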); conditions: OD615, 24 h, at 10 µM, stronger effect = higher value
Outline: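 Material: engineered DeaD yeast; compound dosing: one dose 10 µM, DMSO 0.25% final; measure: yeast growth inhibition indicated by reduced 24 h OD615; detection: OD615 turbidity read; incubation: cells pre-grown 4 h, then 24 h compound exposure, 30 °C humidified; medium: permissive synthetic complete medium with raffinose and galactose carbon sources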

[2] = S. cerevisiae growth inhibition in restrictive medium, OD615, pilot screen, restrictive growth control, yeast lifespan reduction project (AID 706;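 active means growth inhibition above a set limit, 3 SD over mean compound inhibition, in both replicates, cut at about 43% in these data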;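 further: modified DeaD lifespan yeast strain shifted to restrictive glucose medium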); conditions: OD615, 48 h, at 10 µM, stronger effect = higher value
Outline: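 material = engineered S. cerevisiae DeaD strain | medium = glucose-based CSMM-D restrictive medium | times = 4 h pre-incubation, 48 h exposure at 30 °C | technique = OD615 absorbance reading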

[3] = doxorubicin toxicity protection in MRP-1 cells – H69AR cells, CellTiter-Glo, duplicate, MRP-1 activator project, pilot screen (AID 807;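 active means viability increase at or above a cutoff of the median across tested compounds plus 3 SD, cut at about 8.5% in these data, passing the limit was not always enough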;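 further: compound pretreatment 18-22 h then 72 h combined with doxorubicin; 0% = doxorubicin alone and 100% = vehicle without doxorubicin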); conditions: H69AR viability with doxorubicin, CellTiter-Glo luminescence; at 10 µM; stronger effect = higher value
[4] = viability of HCT116 without oncogenic beta-catenin – human colon tumor cells, pilot screen (AID 823); conditions: HCT116 beta-catenin knockout viability, CellTiter-Glo, 60 h; at 10 µM; stronger effect = lower value;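 further: 0% = wells killed by 20 µM Hyamine and 100% = untreated DMSO cell wells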
[5] = viability of PTEN-null HCT116 cells – cell-based, HCT116 clonal line, CellTiter-Glo, pilot screen (AID 824;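 active means viability at or below 27.92% in each of two runs, the all-compound median minus 4 SD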;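 further: 0% = 20 µM Hyamine control and 100% = vehicle cell control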); conditions: HCT116 PTEN-deleted viability, 60 h, at 10 µM, stronger effect = lower value
[6] = RAM pathway blockade in budding yeast – dse1pr::URA3 reporter, 5-FOA selection, pilot screen (AID 869;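 active means inhibition over a set limit, the all-compound mean plus 3 SD, in both replicate runs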;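 further: 0% = DMSO wells with no growth and 100% = 10 µM 1-NA-PP1 with full growth; RAM network block rescues cells from 5-FOA so hits raise OD615 growth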); conditions: S. cerevisiae dse1pr::URA3 5-FOA growth, OD615, 2 d; at 10 µM; stronger effect = higher value; strain carries analog-sensitive mutant Cbk1 kinase
[7] = MRP1 drug-resistance reversers in H69AR cells – cell-based, doxorubicin co-treatment, pilot screen (AID 601;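 active means viability loss from added drug above about 55%, and viability with drug at most 40%, in both replicates, limit read from the data, passing the limit was not always enough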); conditions: CellTiter-Glo, 72 h, at 10 µM
[8] = yeast transport mutant growth inhibition pilot in 384-well plates, post-Golgi transport modulator project (AID 636; in the data active means inhibition above about 31%); conditions: absorbance 615 nm, about 18 h, stronger effect = higher value
[9] = growth suppression of yeast trafficking mutant, preliminary HTS, modulators of trafficking downstream of Golgi apparatus project, 1536-format plate, OD 615 nm (AID 637; in the data active means inhibition above about 30%); conditions: yeast transport mutant growth, absorbance 615 nm, 18 h; stronger effect = higher value

CCOc1ccc(CN2CCNC(=O)C2CC(=O)OC)cc1 (configuration not stated)
inactive: growth inhibition [1] 0.415% | growth inhibition [2] -7.59% | viability increase [3] -0.51% | viability [4] 98.7% | viability [5] 102% | inhibition [6] 1.59%

CCCc1nnc(NC(=O)c2ccncc2)s1
inactive: growth inhibition [1] -5.46% | growth inhibition [2] -3.19% | viability increase [3] 0.44% | viability [4] 103% | viability [5] 99.1% | inhibition [6] 1.42%

COc1cccc(CSc2nc3sc(C)c(C)c3c(=O)n2Cc2ccco2)c1
inactive: growth inhibition [1] 6.35% | growth inhibition [2] 2.66% | viability increase [3] 0.35% | viability [4] 95.7% | viability [5] 93%

Clc1ccc(Cc2nnc(-c3cccs3)o2)cc1
inactive: growth inhibition [1] -0.04% | growth inhibition [2] 5.1% | viability increase [3] 4.43% | viability [4] 106% | viability [5] 95.9% | inhibition [6] 0.935%

Cc1csc(NC(=O)c2sc3nc(-c4cccs4)ccc3c2N)n1
47.9%: viability ([7]; H69AR cells, compound alone cytotoxicity)
inactive: differential viability (reversal) ([7]; H69AR cells + 2 uM doxorubicin, stronger effect = higher value) -12.4% | inhibition [8] 0% | inhibition [9] -6.35%
60.3%: viability ([7]; H69AR cells + 2 uM doxorubicin, measured here: viability with 2 uM doxorubicin, stronger effect = lower value)

Cc1ccc(-c2nc(CS(=O)CC(=O)NCc3ccc(Cl)cc3)c(C)o2)cc1 (configuration not stated)
inactive: growth inhibition [1] 1.44% | growth inhibition [2] -4.35% | viability increase [3] -2.83% | viability [4] 73.5% | viability [5] 80.2% | inhibition [6] 3.42%

COc1ccc(-c2n[nH]c(C)c2-c2cnn(-c3ccccc3)c2)c(O)c1
inactive: growth inhibition [1] 5.3% | growth inhibition [2] 0.745% | viability increase [3] -2.75% | viability [4] 85.2% | viability [5] 92.2% | inhibition [6] -0.205%

O=C(CCS(=O)(=O)c1cccc2nonc12)N1CCN(c2ccc(F)cc2)CC1
inactive: growth inhibition [1] -6.7% | growth inhibition [2] -0.575% | viability increase [3] 0.64% | viability [4] 96.3% | viability [5] 96.2% | inhibition [6] 1.71%

CCC(Sc1nc2c(cnn2-c2ccccc2)c(=O)[nH]1)C(=O)OC (configuration not stated)
inactive: growth inhibition [1] -17.3% | growth inhibition [2] -17.4% | viability increase [3] -1.58% | viability [4] 91.8% | viability [5] 91.5% | inhibition [6] 0.65%

O=C(Cn1cc2c(n1)CCCCC2)NCCCN1CCOCC1
inactive: growth inhibition [1] -9.29% | growth inhibition [2] -6.7% | viability increase [3] 0.92% | viability [4] 112% | viability [5] 99.8% | inhibition [6] 2.08%

CN(C)c1ccc(-c2noc(C3CCN(S(=O)(=O)c4cccc(Cl)c4)CC3)n2)cc1
inactive: growth inhibition [1] -5.86% | growth inhibition [2] -11.7% | viability increase [3] 3.01% | viability [4] 82.5% | viability [5] 94.2% | inhibition [6] 2.6%

COc1cccc(NC(=O)c2ccc(S(=O)(=O)N3CCCCC3)cc2)c1
inactive: growth inhibition [1] 4.79% | growth inhibition [2] 5.21% | viability increase [3] -1.52% | viability [4] 95.6% | viability [5] 85.7% | inhibition [6] 1.28%

COc1ccc(-c2noc(-c3cc(C)cc(C)c3)n2)cc1OC
inactive: growth inhibition [1] -16.5% | growth inhibition [2] -30.9% | viability increase [3] 4.05% | viability [4] 100% | viability [5] 96.6%

O=C(c1cnn2ccccc12)N1CCCc2ccccc21
inactive: growth inhibition [1] -3.54% | growth inhibition [2] -1.29% | viability increase [3] -1.74% | viability [4] 97.1% | viability [5] 91.9% | inhibition [6] 2.38%

Cc1cccc(C)c1OCc1nnc(SCC(=O)Nc2nccs2)o1
inactive: growth inhibition [1] -0.12% | growth inhibition [2] 0.57% | viability increase [3] -1.15% | viability [4] 94% | viability [5] 87.4% | inhibition [6] 2.88%

Cc1c(C(=O)O)nn(-c2ccccc2)c(=O)c1C#N
inactive: growth inhibition [1] -15.2% | growth inhibition [2] 5.62% | viability increase [3] 0.49% | viability [4] 98.4% | viability [5] 102% | inhibition [6] 1.46%

CCN1CCN(CC(=O)Nc2ccc(Cl)c(Cl)c2)C(=O)C1=O
inactive: growth inhibition [1] 3.48% | growth inhibition [2] -8.29% | viability increase [3] -0.65% | viability [4] 102% | viability [5] 97.7% | inhibition [6] 0.63%

O=c1c2ccccc2nc(N2CCN(c3ccccc3)CC2)n1Cc1ccccc1
inactive: growth inhibition [1] -18.7% | growth inhibition [2] -8.96% | viability increase [3] -6.05% | viability [4] 66.3% | viability [5] 72.8% | inhibition [6] 1.27%

Cn1c(-n2c(CCCN3C(=O)c4ccccc4C3=O)nc3ccccc3c2=O)nc2ccccc21
inactive: growth inhibition [1] -1.74% | growth inhibition [2] 2.53% | viability increase [3] -3.91% | viability [4] 84.5% | viability [5] 87.2% | inhibition [6] 2.62%

CCN1CCN(CC(=O)Nc2cccc(C)c2)C(=O)C1=O
inactive: growth inhibition [1] -9.91% | growth inhibition [2] -0.21% | viability increase [3] -1.01% | viability [4] 99.6% | viability [5] 95.6% | inhibition [6] 1.27%
